Screening data as filed in PubChem BioAssay.
In the library only some 3.1% were active in any assay of this set; here they are far more common.
KCNK3 inh: human KCNK3 channel inhibition, primary screen; CHO-KCNK3 thallium flux, FluxOR fluorescence; hits give low values; hit rate 0.84% among 340,000; B-score at 10 µM;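 active means B-score under library mean minus 4 SD, starting fluorescence ratio at most library mean plus 5 SD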;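 further: more negative B-score means stronger inhibition of thallium flux through KCNK3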
KCNQ1 block: inhibitors of human KCNQ1 potassium channel; P51787; CHO-K1 KCNQ1, FluxOR thallium flux fluorescence; hits give high values; B-score at 10 µM; hit rate 1.3% among 310,000;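 active means compounds whose thallium flux B-score, printed positive for inhibition, exceeds three library SD while starting fluorescence stays within three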;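 further: channel opened by potassium depolarization with thallium stimulus after 20 min compound exposure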
hERG protect: compounds protecting human hERG from proarrhythmic drug block | Q12809 | hit rate 0.51% among 310,000 | AID 1511 | activation (rescue from dofetilide block), less the hit threshold, % at 10 µM | CHO-hERG, FluxOR thallium flux, dofetilide IC70 present;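 active means activation above the mean of controls blocked by dofetilide plus 5 SD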;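 further: thallium influx through hERG after potassium depolarization seen as dye fluorescence rise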
KCNK9 block: human KCNK9 channel inhibition; HEK293 KCNK9, FluxOR thallium flux fluorescence; hits give low values; B-score at 10 µM; Q9NPC2; hit rate 1.2% among 310,000;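 active means ratio B-score over 3 SD below the library mean, with starting fluorescence within 5 SD of its mean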;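 further: negative B-score means less thallium flux so channel inhibition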
Target sequence (Q9NPC2 whole entry, looked up): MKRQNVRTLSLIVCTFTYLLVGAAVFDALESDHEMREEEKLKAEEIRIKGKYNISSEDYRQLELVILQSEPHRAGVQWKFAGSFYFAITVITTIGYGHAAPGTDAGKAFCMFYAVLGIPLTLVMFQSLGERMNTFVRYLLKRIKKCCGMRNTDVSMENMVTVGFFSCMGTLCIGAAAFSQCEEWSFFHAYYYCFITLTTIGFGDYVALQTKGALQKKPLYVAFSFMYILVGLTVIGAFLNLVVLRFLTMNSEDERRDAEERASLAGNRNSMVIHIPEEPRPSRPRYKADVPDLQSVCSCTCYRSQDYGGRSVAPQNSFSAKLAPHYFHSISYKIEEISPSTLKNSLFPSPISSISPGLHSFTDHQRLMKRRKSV
KCNQ1 pot: human KCNQ1 channel potentiation or activation | hit rate 0.35% among 310,000 | B-score at 10 µM | CHO-K1 KCNQ1, thallium flux FluxOR fluorescence; hits give high values | AID 2648 | P51787;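 active means fluorescence ratio B-score, a plate-corrected score, at least three library SD, with initial intensity B-score within 5 SD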
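Assay system: CHO-K1 cells stably expressing KCNQ1; Medium: assay buffer with matched DMSO; Also added: K+/Tl+ depolarizing stimulus; Dosing: single dose; Timing: dye 90 min, compound 20 min, room temperature; Measured by: kinetic FluxOR thallium fluorescence, 10-s 1-Hz baseline, 110-s post-stimulus read; Read-out: peak-minus-minimum fluorescence over initial fluorescence, negative-control normalized, B-scored.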
KCNK9 block conf: confirmation of human KCNK9 potassium channel inhibitors. HEK293 KCNK9 cells, FluxOR thallium flux fluorescence. AID 492992. shares compounds with KCNK9 block. inhibition, % at 10 µM. hit rate 43% among 4,900;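 active means thallium signal inhibited by more than 5 SD of the compound-free buffer control wells, on both duplicate plates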
Kir21 sel: tests whether KCNK9 modulators also affect mouse Kir2.1 | hit rate 4% among 4,900 | Kir2.1 cells, FluxOR thallium flux fluorescence | AID 492993 | inhibition, % at 10 µM | shares compounds with KCNK9 block;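 active means thallium signal drop more than 5 SD beyond the mean of the no-compound control wells, seen in both duplicate plates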;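 further: signal is fluorescence rise after thallium addition divided by baseline fluorescence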
KCNK9 uninduced: second counter-screen for KCNK9 modulators: effect in non-induced cells; shares compounds with KCNK9 block; non-induced KCNK9-HEK293, FluxOR thallium flux; inhibition, % at 10 µM; hit rate 40% among 4,900; AID 492997;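 active means thallium signal drop beyond 5 SD of the untreated control mean, on both duplicate plates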
Each line names hits and unclear results; the compound was inactive in the other large screens (follow-up assays come after a bar, where shown).

COc1cccc(Nc2nc(-c3ccc(O)cc3)cs2)c1	none
O=C(OCC(=O)N(Cc1ccccc1)Cc1ccccc1)c1ccccc1O	none (no result: KCNQ1 block, hERG protect, KCNK9 block, KCNQ1 pot)
O=C(Nc1ccc(C(=O)O)cc1)Nc1ccc([N+](=O)[O-])cc1	none
O=C(CC12CC3CC(CC(C3)C1)C2)NC(=S)NCc1ccco1	KCNQ1 block 6 | KCNK9 block conf inactive | Kir21 sel inactive | KCNK9 uninduced inactive
CC(C)C[C@@H](CN1CCC[C@@H]1CN1C(=O)C(=O)NC[C@@H]1Cc1ccccc1)N1C[C@H](Cc2ccccc2)N(CC2CCCCCC2)C(=O)C1=O	none (no result: KCNQ1 block, hERG protect, KCNK9 block, KCNQ1 pot)
